Laboratory results: ChEMBL document CHEMBL1122285, “New myocardial imaging agents: stabilization of radioiodine as a terminal vinyl iodide moiety on tellurium fatty acids” (J Med Chem, 1983)
Values joined by “and” are separate entries in the source; they are usually repeats but may differ in a detail not shown here. Equal values may be shown once.

How the values were obtained:
[1] = test system: Rattus norvegicus; test: Tested for distribution of radioactivity of tellurium-123 in blood of rat after 30 min of intravenous administration; type: ADME, organism-based; settings: in vivo, 0.5 h
Outline: (§1)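 123mTe-labelled fatty acid (sp act ~20 mCi/mmol), ~6.8–8.4 μCi per rat, was given by lateral tail vein in 0.5 mL 6% BSA with 10% final ethanol to ether-anaesthetised Fischer 344 rats, four per time point. Tissue activity is expressed as mean % injected dose/g (range) against injectate standards.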

[2] = test system: Rattus norvegicus; test: Tested for distribution of radioactivity of iodine 125 in lungs of rat after 5 min of intravenous administration; type: ADME, organism-based, Lung; settings: in vivo
Outline: (§2)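 Fischer 344 rats, four per time point, under ether anaesthesia. Each received ~8.6 μCi of 125I-labelled fatty acid (sp act ~20 mCi/mmol) by lateral tail vein in 0.5 mL 6% bovine serum albumin with 10% final ethanol, filtered before injection. Percent injected dose/g was calculated against injectate standards and reported as mean (range). Thyroid weight was taken as body weight × 7.5 mg/100 g.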

[3] = test system: Rattus norvegicus; test: Tested for distribution of radioactivity of tellurium-123 in lungs of rat after 60 min of intravenous administration; type: ADME, organism-based, Lung; settings: in vivo, 1 h; outline: as §1
[4] = test system: Rattus norvegicus; test: Tested for distribution of radioactivity of tellurium-123 in liver of rat after 5 min of intravenous administration; type: ADME, organism-based; settings: in vivo; outline: as §1
[5] = test system: Rattus norvegicus; test: Tested for distribution of radioactivity of iodine 125 in thyroid of rat after 30 min of intravenous administration; type: ADME, organism-based, Thyroid gland; settings: in vivo, 0.5 h; outline: as §2
[6] = test system: Rattus norvegicus; test: Tested for distribution of radioactivity of tellurium-123 in heart of rat after 60 min of intravenous administration; type: ADME, organism-based; settings: in vivo, 1 h; outline: as §1
[7] = test system: Rattus norvegicus; test: Tested for distribution of radioactivity of iodine 125 in blood of rat after 60 min of intravenous administration; type: ADME, organism-based; settings: in vivo, 1 h; outline: as §2
[8] = test system: Rattus norvegicus; test: Tested for distribution of radioactivity of tellurium-123 in heart of rat after 30 min of intravenous administration; type: ADME, organism-based; settings: in vivo, 0.5 h; outline: as §1
[9] = test system: Rattus norvegicus; test: Tested for distribution of radioactivity of iodine 125 in thyroid of rat after 60 min of intravenous administration; type: ADME, organism-based, Thyroid gland; settings: in vivo, 1 h; outline: as §2
[10] = test system: Rattus norvegicus; test: Tested for distribution of radioactivity of tellurium-123 in kidney of rat after 30 min of intravenous administration; type: ADME, organism-based; settings: in vivo, 0.5 h; outline: as §1
[11] = test system: Rattus norvegicus; test: Tested for distribution of radioactivity of iodine 125 in lungs of rat after 30 min of intravenous administration; type: ADME, organism-based, Lung; settings: in vivo, 0.5 h; outline: as §2
[12] = test system: Rattus norvegicus; test: Tested for distribution of radioactivity of iodine 125 in liver of rat after 60 min of intravenous administration; type: ADME, organism-based; settings: in vivo, 1 h; outline: as §2
[13] = test system: Rattus norvegicus; test: Tested for distribution of radioactivity of iodine 125 in blood of rat after 30 min of intravenous administration; type: ADME, organism-based; settings: in vivo, 0.5 h; outline: as §2
[14] = test system: Rattus norvegicus; test: Tested for distribution of radioactivity of tellurium-123 in kidney of rat after 5 min of intravenous administration; type: ADME, organism-based; settings: in vivo; outline: as §1
[15] = test system: Rattus norvegicus; test: Tested for distribution of radioactivity of tellurium-123 in blood of rat after 5 min of intravenous administration; type: ADME, organism-based; settings: in vivo; outline: as §1
[16] = test system: Rattus norvegicus; test: Tested for distribution of radioactivity of iodine 125 in kidney of rat after 30 min of intravenous administration; type: ADME, organism-based; settings: in vivo, 0.5 h; outline: as §2
[17] = test system: Rattus norvegicus; test: Tested for distribution of radioactivity iodine 125 in heart of rat after 3 days intravenous administration; type: ADME, organism-based; settings: in vivo, 72 h; outline: as §2
[18] = test system: Rattus norvegicus; test: Tested for distribution of radioactivity iodine 125 in heart of rat after 30 min of intravenous administration (value in parentheses indicates range); type: ADME, organism-based; settings: in vivo, 0.5 h; outline: as §2
[19] = test system: Rattus norvegicus; test: Tested for distribution of radioactivity iodine 125 in heart of rat after 4 hours of intravenous administration; type: ADME, organism-based; settings: in vivo; outline: as §2
[20] = test system: Rattus norvegicus; test: Tested for distribution of radioactivity of tellurium-123 in kidney of rat after 60 min of intravenous administration; type: ADME, organism-based; settings: in vivo, 1 h; outline: as §1
[21] = test system: Rattus norvegicus; test: Tested for distribution of radioactivity of iodine 125 in thyroid of rat after 5 min of intravenous administration; type: ADME, organism-based, Thyroid gland; settings: in vivo; outline: as §2
[22] = test system: Rattus norvegicus; test: Tested for distribution of radioactivity of tellurium-123 in lungs of rat after 5 min of intravenous administration; type: ADME, organism-based, Lung; settings: in vivo; outline: as §1
[23] = test system: Rattus norvegicus; test: Tested for distribution of radioactivity of iodine 125 in blood of rat after 2 hour of intravenous administration; type: ADME, organism-based; settings: in vivo; outline: as §2
[24] = test system: Rattus norvegicus; test: Tested for distribution of radioactivity of iodine 125 in liver of rat after 4 hr of intravenous administration; type: ADME, organism-based; settings: in vivo; outline: as §2
[25] = test system: Rattus norvegicus; test: Tested for distribution of radioactivity of tellurium-123 in liver of rat after 60 min of intravenous administration; type: ADME, organism-based; settings: in vivo, 1 h; outline: as §1
[26] = test system: Rattus norvegicus; test: Tested for distribution of radioactivity of iodine 125 in blood of rat after 4 hours of intravenous administration; type: ADME, organism-based; settings: in vivo; outline: as §2
[27] = test system: Rattus norvegicus; test: Tested for distribution of radioactivity of iodine 125 in kidney of rat after 2 hours of intravenous administration; type: ADME, organism-based; settings: in vivo; outline: as §2
[28] = test system: Rattus norvegicus; test: Tested for distribution of radioactivity of iodine 125 in liver of rat after 2 hr of intravenous administration; type: ADME, organism-based; settings: in vivo; outline: as §2
[29] = test system: Rattus norvegicus; test: Tested for distribution of radioactivity of iodine 125 in lungs of rat after 3 days of intravenous administration; type: ADME, organism-based, Lung; settings: in vivo, 72 h; outline: as §2
[30] = test system: Rattus norvegicus; test: Tested for distribution of radioactivity of iodine 125 in lungs of rat after 2 hours of intravenous administration; type: ADME, organism-based, Lung; settings: in vivo; outline: as §2
[31] = test system: Rattus norvegicus; test: Tested for distribution of radioactivity of iodine 125 in liver of rat after 5 min of intravenous administration; type: ADME, organism-based; settings: in vivo; outline: as §2
[32] = test system: Rattus norvegicus; test: Tested for distribution of radioactivity of iodine 125 in blood of rat after 5 min of intravenous administration; type: ADME, organism-based; settings: in vivo; outline: as §2
[33] = test system: Rattus norvegicus; test: Tested for distribution of radioactivity of iodine 125 in liver of rat after 3 days of intravenous administration; type: ADME, organism-based; settings: in vivo, 72 h; outline: as §2
[34] = test system: Rattus norvegicus; test: Tested for distribution of radioactivity of tellurium-123 in liver of rat after 30 min of intravenous administration; type: ADME, organism-based; settings: in vivo, 0.5 h; outline: as §1
[35] = test system: Rattus norvegicus; test: Tested for distribution of radioactivity of iodine 125 in liver of rat after 30 min of intravenous administration; type: ADME, organism-based; settings: in vivo, 0.5 h; outline: as §2
[36] = test system: Rattus norvegicus; test: Tested for distribution of radioactivity iodine 125 in heart of rat after 60 min of intravenous administration; type: ADME, organism-based; settings: in vivo, 1 h; outline: as §2
[37] = test system: Rattus norvegicus; test: Tested for distribution of radioactivity of iodine 125 in kidney of rat after 5 min of intravenous administration; type: ADME, organism-based; settings: in vivo; outline: as §2
[38] = test system: Rattus norvegicus; test: Tested for distribution of radioactivity of tellurium-123 in heart of rat after 5 min of intravenous administration; type: ADME, organism-based; settings: in vivo; outline: as §1
[39] = test system: Rattus norvegicus; test: Tested for distribution of radioactivity of iodine 125 in kidney of rat after 3 days of intravenous administration; type: ADME, organism-based; settings: in vivo, 72 h; outline: as §2
[40] = test system: Rattus norvegicus; test: Tested for distribution of radioactivity of tellurium-123 in lungs of rat after 30 min of intravenous administration; type: ADME, organism-based, Lung; settings: in vivo, 0.5 h; outline: as §1
[41] = Tested for distribution of radioactivity of iodine 125 in kidney of rat after 60 min of intravenous administration; type: ADME; settings: in vivo, 1 h; outline: as §2
[42] = test system: Rattus norvegicus; test: Tested for distribution of radioactivity of iodine 125 in heart of rat after 5 min of intravenous administration; type: ADME, organism-based; settings: in vivo; outline: as §2
[43] = test system: Rattus norvegicus; test: Tested for distribution of radioactivity of iodine 125 in lungs of rat after 60 min of intravenous administration; type: ADME, organism-based, Lung; settings: in vivo, 1 h; outline: as §2
[44] = test system: Rattus norvegicus; test: Tested for distribution of radioactivity of iodine 125 in kidney of rat after 4 hours of intravenous administration; type: ADME, organism-based; settings: in vivo; outline: as §2
[45] = test system: Rattus norvegicus; test: Tested for distribution of radioactivity of tellurium-123 in blood of rat after 60 min of intravenous administration; type: ADME, organism-based; settings: in vivo, 1 h; outline: as §1
[46] = test system: Rattus norvegicus; test: Tested for distribution of radioactivity of iodine 125 in blood of rat after 3 days of intravenous administration; type: ADME, organism-based; settings: in vivo, 72 h; outline: as §2
[47] = test system: Rattus norvegicus; test: Tested for distribution of radioactivity in heart of rat after 2 hours of intravenous administration; type: ADME, organism-based; settings: in vivo; outline: as §2

O=C(O)CCCCCCCCCCC[Te]CCC/C=C\I
Injected dose/g [1]: 0.84%
Injected dose/g [2]: 0.92%
Injected dose/g [3]: 1% and 1.49%
Injected dose/g [4]: 7.78% and 8.26%
Injected dose/g [5]: 5.64%
Injected dose/g [6]: 1.92% and 0.83%
Injected dose/g [7]: 0.69%
Injected dose/g [8]: 1.98%
Injected dose/g [9]: 13.41%
Injected dose/g [10]: 1.73% and 1.62%
Injected dose/g [11]: 0.89%
Injected dose/g [12]: 4.39%
Injected dose/g [13]: 0.61%
Injected dose/g [14]: 1.46% and 1.54%
Injected dose/g [15]: 0.32% and 0.25%
Injected dose/g [16]: 1.04%
Injected dose/g [17]: 0.09%
Injected dose/g [18]: 1.52%
Injected dose/g [19]: 0.76%
Injected dose/g [20]: 1.85%
Injected dose/g [21]: 1.62%
Injected dose/g [22]: 0.91%
Injected dose/g [23]: 0.68%
Injected dose/g [24]: 1.95%
Injected dose/g [25]: 4.49%
Injected dose/g [26]: 0.65%
Injected dose/g [27]: 0.96%
Injected dose/g [28]: 2.45%
Injected dose/g [29]: 0.1%
Injected dose/g [30]: 0.81%
Injected dose/g [31]: 8.78%
Injected dose/g [32]: 0.15%
Injected dose/g [33]: 0.09%
Injected dose/g [34]: 5.53%
Injected dose/g [35]: 5.32%
Injected dose/g [36]: 1.81%
Injected dose/g [37]: 1.01%
Injected dose/g [38]: 2.09%
Injected dose/g [39]: 0.08%
Injected dose/g [40]: 1.03%
Injected dose/g [41]: 1.15%
Injected dose/g [42]: 1.46%
Injected dose/g [43]: 1.02%
Injected dose/g [44]: 0.93%
Injected dose/g [45]: 0.95%
Injected dose/g [46]: 0.03%
Injected dose/g [47]: 1.03%
